Measured values: ChEMBL document CHEMBL4382255, “Design, synthesis and activity of Mnk1 and Mnk2 selective inhibitors containing thieno[2,3-d]pyrimidine scaffold” (Eur J Med Chem, 2019)
Active and inactive are the calls of the source. Unless noted, the rule behind the calls is not given here.

Assays:
[1] = molecular target: Mitogen-activated protein kinase 1 and 3 (ERK2 and ERK1) (Mus musculus) (UniProt P63085+Q63844); assay: Stimulation of ERK1/2 phosphorylation at Thr202/Tyr204 residues in mouse 3T3L1 cells at 0.1 to 5 uM after 2 hrs by Western blot analysis; format: cell-based
Sequence of Mitogen-activated protein kinase 1 and 3 (ERK2 and ERK1) (Mus musculus) (P63085 whole entry, looked up): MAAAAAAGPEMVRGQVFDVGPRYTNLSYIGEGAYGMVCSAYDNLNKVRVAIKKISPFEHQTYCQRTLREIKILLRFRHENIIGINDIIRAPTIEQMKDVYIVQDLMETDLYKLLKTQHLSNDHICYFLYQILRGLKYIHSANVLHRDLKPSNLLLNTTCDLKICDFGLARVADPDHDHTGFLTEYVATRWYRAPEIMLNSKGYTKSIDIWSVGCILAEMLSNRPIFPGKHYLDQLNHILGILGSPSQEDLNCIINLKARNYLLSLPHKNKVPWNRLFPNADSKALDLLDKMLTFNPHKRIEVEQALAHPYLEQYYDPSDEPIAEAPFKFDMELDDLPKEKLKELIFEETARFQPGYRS
Sequence of Mitogen-activated protein kinase 1 and 3 (ERK2 and ERK1) (Mus musculus) (Q63844 whole entry, looked up): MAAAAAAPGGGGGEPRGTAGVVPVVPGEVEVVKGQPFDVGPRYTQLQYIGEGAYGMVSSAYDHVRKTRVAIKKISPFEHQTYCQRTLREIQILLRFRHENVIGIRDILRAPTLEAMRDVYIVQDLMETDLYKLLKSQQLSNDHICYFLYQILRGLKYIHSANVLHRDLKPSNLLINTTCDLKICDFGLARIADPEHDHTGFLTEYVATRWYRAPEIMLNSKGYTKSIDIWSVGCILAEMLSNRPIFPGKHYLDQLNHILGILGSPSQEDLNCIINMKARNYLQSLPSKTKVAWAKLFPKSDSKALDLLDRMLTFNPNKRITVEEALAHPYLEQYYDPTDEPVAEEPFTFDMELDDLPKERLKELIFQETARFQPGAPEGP
Procedure, shortened: (§1)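 3T3-L1 cells treated 2 h with inhibitor at indicated concentrations (DMSO <0.05% v/v). RIPA lysates, equal protein by Bradford, SDS-PAGE and western blot with phospho-specific antibodies (ERK, RSK, PKB Ser473, 4E-BP1, rpS6); fluorescent secondary imaging. Quantified from three independent experiments, SEM error bars.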

[2] = molecular target: MAP kinase-interacting serine/threonine-protein kinase 2 (Mus musculus) (UniProt Q8CDB0); assay: Inhibition of MNK2 in MNK1-knockout C57BL/6J mouse embryonic fibroblasts assessed as decrease in eIF4E phosphorylation at 0.003 to 0.03 uM after 2 hrs by Western blot analysis
Sequence of MAP kinase-interacting serine/threonine-protein kinase 2 (Mus musculus) (Q8CDB0 whole entry): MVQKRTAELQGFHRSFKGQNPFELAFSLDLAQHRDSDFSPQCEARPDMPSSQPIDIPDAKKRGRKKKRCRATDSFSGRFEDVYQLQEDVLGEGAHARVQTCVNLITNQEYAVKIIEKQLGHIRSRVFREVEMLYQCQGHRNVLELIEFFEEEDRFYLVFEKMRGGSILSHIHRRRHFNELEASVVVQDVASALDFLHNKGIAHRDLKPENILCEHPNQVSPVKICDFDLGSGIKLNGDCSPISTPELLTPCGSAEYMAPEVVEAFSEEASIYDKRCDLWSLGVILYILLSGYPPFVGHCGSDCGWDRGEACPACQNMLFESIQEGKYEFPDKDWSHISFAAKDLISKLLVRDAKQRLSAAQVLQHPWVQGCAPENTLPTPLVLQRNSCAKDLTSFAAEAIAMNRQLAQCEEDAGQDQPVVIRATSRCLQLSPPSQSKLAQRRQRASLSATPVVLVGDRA
Procedure, shortened: (§2)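 MEFs from E13.5 C57BL/6J embryos, wild-type, MNK1-KO or MNK2-KO (DMEM, 10% FBS), treated 2 h with inhibitor at indicated concentrations, including a lower-concentration series in MNK1-KO cells; CGP57380 at 50 μM as reference. Lysates analysed by SDS-PAGE/western blot for P-eIF4E; quantified from three independent experiments, SEM.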

3T3-L1 = assay: Effect on total eIF4E protein level in mouse 3T3L1 cells at 3 uM after 2 hrs by Western blot analysis; format: ADME, cell-based; details: 3t3-l1, 2 h
Procedure, shortened: (§3)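 Mouse 3T3-L1 pre-adipocytes (DMEM high glucose, 10% heat-inactivated FBS, 37 °C, 5% CO₂) treated 2 h with compounds at 3 μM or lower concentrations down to 0.1 μM final; DMSO vehicle 0.03-0.05% final. RIPA lysates cleared, equal protein resolved by SDS-PAGE, immunoblotted for P-eIF4E and total eIF4E, fluorescent secondary detection.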

Mus musculus [3] = species: Mus musculus; assay: Inhibition of mTORC1 in mouse 3T3L1 cells assessed as reduction in 4EBP1 at Ser65 residue phosphorylation at 0.1 to 5 uM after 2 hrs by Western blot analysis; format: cell-based; procedure, shortened: as §1
MDA-MB-231 [4] = assay: Antimigratory activity against human MDA-MB-231 cells after 24 hrs by DAPI staining-based Transwell assay; format: functional, cell-based
Procedure, shortened: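 MDA-MB-231 cells pre-treated with inhibitor 60 min, then 3 x 10⁵ cells seeded into 8 μm-pore Transwell inserts pre-coated with 10 μg/ml collagen (collagen as attractant). After 24 h, migrated cells in bottom well stained with DAPI, imaged at ×10 and counted. Triplicate assays, mean ± SEM.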

[5] = molecular target: T1, MAP kinase-interacting serine/threonine-protein kinase 1/2 (Homo sapiens) (UniProt Q9HBH9+Q9BUB5); assay: Inhibition of MNK in human MDA-MB-231 cells assessed as decrease in eIF4E phosphorylation at 3 uM up to 72 hrs by Western blot analysis; format: cell-based
Procedure, shortened: (§4)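 MDA-MB-231 cells treated with inhibitor at indicated concentrations for 2 h, or at 3 μM for times up to 72 h (DMSO vehicle <0.05%). Cells lysed in RIPA buffer; supernatants analysed by SDS-PAGE and western blot for P-eIF4E and total eIF4E. CGP57380 at 30 μM as reference.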

[6] = molecular target: MAP kinase-interacting serine/threonine-protein kinase 1 (Mus musculus) (UniProt O08605); assay: Inhibition of MNK1 in C57BL/6J mouse embryonic fibroblasts assessed as decrease in eIF4E phosphorylation at 0.1 to 0.3 uM after 2 hrs by Western blot analysis relative to control; procedure, shortened: as §2
Sequence of MAP kinase-interacting serine/threonine-protein kinase 1 (Mus musculus) (O08605 whole entry, the tested form may be a part): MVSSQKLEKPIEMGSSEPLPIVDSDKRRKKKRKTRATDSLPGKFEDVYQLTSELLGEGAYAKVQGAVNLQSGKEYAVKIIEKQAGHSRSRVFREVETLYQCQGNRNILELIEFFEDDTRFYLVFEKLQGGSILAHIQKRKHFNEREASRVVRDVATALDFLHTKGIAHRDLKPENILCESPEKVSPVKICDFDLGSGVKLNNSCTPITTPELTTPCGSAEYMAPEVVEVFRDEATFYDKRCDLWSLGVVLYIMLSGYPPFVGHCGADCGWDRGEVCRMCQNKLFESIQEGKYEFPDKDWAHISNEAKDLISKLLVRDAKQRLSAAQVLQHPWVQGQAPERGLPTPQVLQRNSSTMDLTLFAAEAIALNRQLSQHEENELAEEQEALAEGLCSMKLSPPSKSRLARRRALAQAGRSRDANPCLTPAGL

[7] = molecular target: MAP kinase-interacting serine/threonine-protein kinase 2 (Homo sapiens) (UniProt Q9HBH9); assay: Inhibition of GST-fused MNK2a (unknown origin) expressed in HEK293 cells using eIF4E as substrate after 30 mins by Western blot analysis; format: cell-based
Sequence of MAP kinase-interacting serine/threonine-protein kinase 2 (Homo sapiens) (Q9HBH9 whole entry, looked up, the tested form may be a part): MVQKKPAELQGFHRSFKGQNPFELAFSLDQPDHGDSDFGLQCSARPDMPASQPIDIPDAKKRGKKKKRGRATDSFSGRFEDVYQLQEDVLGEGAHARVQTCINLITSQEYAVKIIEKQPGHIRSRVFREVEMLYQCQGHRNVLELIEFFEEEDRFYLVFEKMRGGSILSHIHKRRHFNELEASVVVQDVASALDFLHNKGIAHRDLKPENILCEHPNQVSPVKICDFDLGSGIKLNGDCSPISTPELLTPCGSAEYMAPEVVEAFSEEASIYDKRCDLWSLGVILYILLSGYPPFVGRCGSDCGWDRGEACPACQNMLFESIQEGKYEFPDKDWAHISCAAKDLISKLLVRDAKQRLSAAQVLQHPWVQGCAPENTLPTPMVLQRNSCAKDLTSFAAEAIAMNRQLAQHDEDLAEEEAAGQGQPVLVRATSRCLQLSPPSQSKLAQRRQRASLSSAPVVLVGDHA
Procedure, shortened: (§5)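 GST-MNK1a or GST-MNK2a expressed in transfected HEK293 cells, purified by glutathione pull-down. Incubated in 25 mM Tris-HCl pH 7.5, 50 mM KCl, 2 mM MgCl₂ with 20 µM ATP and 65 ng E. coli-expressed eIF4E, 30 °C, 30 min, ± inhibitor. Stopped with sample buffer; immunoblotted for P-eIF4E Ser209, eIF4E and GST. Conditions pre-set within linear range.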

[8] = Inhibition in C57BL/6J mouse embryonic fibroblasts assessed as decrease in eIF4E phosphorylation at 0.1 to 0.3 uM after 2 hrs by Western blot analysis relative to control
MDA-MB-231 [9] = assay: Cell cycle arrest in human MDA-MB-231 cells at 0.3 to 6 uM after 2 hrs by propidium iodide staining-based flow cytometric analysis; format: ADME; details: mda-mb-231, 2 h
Procedure, shortened: (§6)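 MDA-MB-231 cells seeded at 5 x 10^5 cells/well, allowed 24 h to attach, then treated with inhibitor or vehicle. Harvested at ~70% confluence, fixed in methanol ≥2 h, stained with 1 µg/ml propidium iodide; ~20,000 cells analysed by flow cytometry for cell-cycle phase proportions including sub-G0. Mean ± SEM, n=5.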

Mus musculus [10] = species: Mus musculus; assay: Inhibition of MNK in mouse 3T3L1 cells assessed as reduction of eIF4E phosphorylation at 3 uM after 2 hrs by Western blot analysis; format: cell-based; procedure, shortened: as §3
Mus musculus [11] = species: Mus musculus; assay: Inhibition of mTORC2 in mouse 3T3L1 cells assessed as reduction in PKB phosphorylation at Ser473 residue at 0.1 to 5 uM after 2 hrs by Western blot analysis; format: cell-based; procedure, shortened: as §1
[12] = molecular target: MAP kinase-interacting serine/threonine-protein kinase 2 (Mus musculus) (UniProt Q8CDB0); assay: Inhibition of MNK2 in MNK1-knockout C57BL/6J mouse embryonic fibroblasts assessed as decrease in eIF4E phosphorylation at 0.5 uM after 2 hrs by Western blot analysis; procedure, shortened: as §2
[13] = molecular target: MAP kinase-interacting serine/threonine-protein kinase 1 (Mus musculus) (UniProt O08605); assay: Inhibition of MNK1 in MNK2-knockout C57BL/6J mouse embryonic fibroblasts assessed as decrease in eIF4E phosphorylation at 0.3 to 5 uM after 2 hrs by Western blot analysis; procedure, shortened: as §2
Mus musculus [14] = species: Mus musculus; assay: Stimulation of ERK signalling in mouse 3T3L1 cells assessed as increase in RSK phosphorylation at […] residue at 0.1 to 5 uM after 2 hrs by Western blot analysis; format: cell-based; procedure, shortened: as §1
[15] = molecular target: MAP kinase-interacting serine/threonine-protein kinase 2 (Mus musculus) (UniProt Q8CDB0); assay: Inhibition of MNK2 in C57BL/6J mouse embryonic fibroblasts assessed as decrease in eIF4E phosphorylation at 5 uM after 2 hrs by Western blot analysis; procedure, shortened: as §2
[16] = molecular target: T1, MAP kinase-interacting serine/threonine-protein kinase 1/2 (Homo sapiens); assay: Inhibition of MNK in human MDA-MB-231 cells assessed as decrease in eIF4E phosphorylation at 1 uM after 2 hrs by Western blot analysis; format: cell-based; procedure, shortened: as §4
Mus musculus [17] = species: Mus musculus; assay: Inhibition of MNK in mouse 3T3L1 cells assessed as reduction of eIF4E phosphorylation at 0.1 uM after 2 hrs by Western blot analysis; format: cell-based; procedure, shortened: as §3
Mus musculus [18] = species: Mus musculus; assay: Inhibition of mTORC1 in mouse 3T3L1 cells assessed as reduction in rpS6 phosphorylation at Ser240/244 residues at 0.1 to 5 uM after 2 hrs by Western blot analysis; format: cell-based; procedure, shortened: as §1
[19] = molecular target: MAP kinase-interacting serine/threonine-protein kinase 1 (Mus musculus) (UniProt O08605); assay: Inhibition of MNK1 in C57BL/6J mouse embryonic fibroblasts assessed as decrease in eIF4E phosphorylation at 5 uM after 2 hrs by Western blot analysis; procedure, shortened: as §2
MDA-MB-231 [20] = assay: Cell cycle arrest in human MDA-MB-231 cells assessed as accumulation of cells at sub-G0 phase at 0.3 to 6 uM after 2 hrs by propidium iodide staining-based flow cytometric analysis; format: ADME; details: mda-mb-231, 2 h; procedure, shortened: as §6
[21] = molecular target: MAP kinase-interacting serine/threonine-protein kinase 1 (Homo sapiens) (UniProt Q9BUB5); assay: Inhibition of GST-fused MNK1a (unknown origin) expressed in HEK293 cells using eIF4E as substrate after 30 mins by Western blot analysis; format: cell-based; procedure, shortened: as §5
Sequence of MAP kinase-interacting serine/threonine-protein kinase 1 (Homo sapiens) (Q9BUB5 whole entry, looked up, the tested form may be a part): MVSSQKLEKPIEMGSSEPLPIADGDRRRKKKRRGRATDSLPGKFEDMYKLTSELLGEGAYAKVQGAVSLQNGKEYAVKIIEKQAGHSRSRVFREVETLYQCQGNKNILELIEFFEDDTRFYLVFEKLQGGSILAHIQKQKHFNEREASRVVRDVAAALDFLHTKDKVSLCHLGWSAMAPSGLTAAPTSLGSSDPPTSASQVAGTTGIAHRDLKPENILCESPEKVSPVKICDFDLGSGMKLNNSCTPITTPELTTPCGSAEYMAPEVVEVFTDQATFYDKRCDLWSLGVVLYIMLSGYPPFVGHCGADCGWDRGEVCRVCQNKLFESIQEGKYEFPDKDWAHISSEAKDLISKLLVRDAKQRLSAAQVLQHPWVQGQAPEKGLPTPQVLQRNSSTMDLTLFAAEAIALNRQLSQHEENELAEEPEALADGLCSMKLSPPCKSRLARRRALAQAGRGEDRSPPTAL

Activity [1]: Active
inhibition [2]: Active
inhibition [5]: Active
inhibition [6]: 50%
inhibition [7]: Active
inhibition [8]: 50%
inhibition [12]: Active
inhibition [13]: Active
inhibition [15]: 100%
inhibition [16]: 100%
inhibition [19]: 100%
inhibition [21]: Active
SMILES: Cc1c(C(=O)NCCCN2CCCC2)sc2ncnc(Nc3ccc(F)cc3OC(C)C)c12
Activity (3T3-L1): Non-Toxic
inhibition (Mus musculus [3]): inactive
inhibition (MDA-MB-231 [4]): Active
Activity (MDA-MB-231 [9]): Non-Toxic
MNK inhibition (active/not active) (Mus musculus [10]): Active
inhibition (Mus musculus [11]): inactive
Activity (Mus musculus [14]): Active
inhibition of eIF4E phosphorylation (active/not active) (Mus musculus [17]): Active
inhibition (Mus musculus [18]): inactive
Activity (MDA-MB-231 [20]): Non-Toxic
